Results taken from ChEMBL document CHEMBL1121664, “(Acylaryloxy)acetic acid diuretics. 4. Indeno[5,4-b]furan-2-carboxylic acids” (1981).

Columns and labels:
Pan troglodytes [1] = test: Compound was tested for the oral diuretic activity in chimpanzee at the dose 5 mg/kg expressed as excretion rate in microequiv of Cl-/min; format: functional, Urine
How it was run: (§1)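 GFR measured by iv pyrogen-free inulin. Inulin and urate clearances and Na+, K+, Cl- excretion rates measured by Auto Analyzer. Control values averaged over three 20-min periods. Compound given orally as aqueous solution via nasal catheter. Response is the mean of eight 15–20 min periods minus control, from single experiments.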

Pan troglodytes [2] = test: Compound was tested for the oral diuretic activity in chimpanzee at the dose 5 mg/kg expressed as excretion rate in microequiv of K+/min; format: functional, Urine; how it was run: as §1
[3] = Compound was tested for the ratio of clearance of urate to clearance of inulin levels at 5 mg/kg in Chimpanzee; format: functional; how it was run: as §1
Pan troglodytes [4] = test: Compound was tested for the oral natriuretic activity in chimpanzee at the dose 5 mg/kg expressed as excretion rate in microequiv of Na+/min; format: functional; how it was run: as §1
Rattus norvegicus [5] = test: Compound was tested for the oral natriuretic activity in female rats at the dose 27 mg/kg; mequiv of Na+ x 100 / cage; format: functional
How it was run: (§2)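 Female Charles River rats (150–170 g) were kept overnight on a sugar diet with water ad libitum. Compound was dosed po in a final vehicle of 4% DMF in water with Tween 80, alongside concurrent vehicle placebo. Rats were housed three per metabolism cage and urine was collected over 0–5 h. Na+ is reported as mequiv ×100 per cage, as the geometric mean of three cages per dose.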

Rattus norvegicus [6] = test: Compound was tested for the oral natriuretic activity in female rats at the dose 9 mg/kg; mequiv of Na+ x 100 / cage; format: functional; how it was run: as §2
Rattus norvegicus [7] = test: Compound was tested for the oral natriuretic activity in female rats at the dose 3 mg/kg; mequiv of Na+ x 100 / cage; format: functional; how it was run: as §2
Rattus norvegicus [8] = test: Compound was tested for the oral natriuretic activity in female rats at the dose 81 mg/kg; mequiv of Na+ x 100 / cage; format: functional; how it was run: as §2
Pan troglodytes [9] = test: Compound was tested for the oral natriuretic activity in chimpanzee at 5 mg/kg by observing the excretion rates of sodium; µequiv of Na+/min
Pan troglodytes [10] = test: Compound was tested for the oral diuretic activity in chimpanzee at the dose 0.1 mg/kg expressed as excretion rate in microequiv of Cl-/min; format: functional, Urine; how it was run: as §1
Pan troglodytes [11] = test: Compound was tested for the oral diuretic activity in chimpanzee at the dose 0.1 mg/kg expressed as excretion rate in microequiv of K+/min; format: functional, Urine; how it was run: as §1
Pan troglodytes [12] = test: Compound was tested for the oral natriuretic activity in chimpanzee at the dose 0.1 mg/kg expressed as excretion rate in microequiv of Na+/min; format: functional; how it was run: as §1

SMILES	Excretion rate (Pan troglodytes [1])	Excretion rate (Pan troglodytes [2])	Ratio [3]	Excretion rate (Pan troglodytes [4])	Excretion rate (Rattus norvegicus [5])	Excretion rate (Rattus norvegicus [6])	Excretion rate (Rattus norvegicus [7])	Excretion rate (Rattus norvegicus [8])	also measured
O=C(O)COc1cc2c(c(Cl)c1Cl)C(=O)C1(CCCC1)C2	399	42	0.14	321	–	–	–	–	–
CCCC1Cc2c3c(c(C)c(C)c2C1=O)OC(C(=O)O)C3 (centres undefined)	–	–	0.01	252	–	–	–	–	–
CCC1C(=O)c2c(Cl)c(Cl)c3c(c2C1c1ccccc1)CC(C(=O)O)O3 (centres undefined)	–	–	0.16	820	82	109	94	87	–
CCCN(CCC)S(=O)(=O)c1ccc(C(=O)O)cc1 [PROBENECID]	–	–	0.05	–	–	–	–	–	–
NS(=O)(=O)c1cc(C(=O)O)c(NCc2ccco2)cc1Cl [FUROSEMIDE]	–	–	-0.02	–	125	7	–	244	Excretion rate (Pan troglodytes [9]): 1040 µequiv/min
O=C(O)[C@H]1Cc2c3c(c(Cl)c(Cl)c2O1)C(=O)C1(CCCC1)C3 (stereo in doubt; 4d)	1990	274	–	–	349	–	–	432	Excretion rate (Rattus norvegicus [6]; 9 mg/kg): 323; Excretion rate (Rattus norvegicus [7]; 3 mg/kg): 224; Ratio ([3]; 5 mg/kg): 0; Excretion rate (Pan troglodytes [4]; 5 mg/kg): 1500
CC1(c2ccccc2)Cc2c3c(c(Cl)c(Cl)c2C1=O)O[C@H](C(=O)O)C3 (some centres undefined)	–	–	0.09	–	281	267	189	388	Excretion rate (Pan troglodytes [10]): 1532; Excretion rate (Pan troglodytes [11]): 88; Excretion rate (Pan troglodytes [12]): 1305
CC1(C2CCCC2)Cc2cc(OCC(=O)O)c(Cl)c(Cl)c2C1=O (centres undefined)	367	64	0.2	425	–	–	–	–	–
CC1(c2ccccc2)Cc2cc(OCC(=O)O)c(Cl)c(Cl)c2C1=O (centres undefined) [INDACRINONE]	539	108	0.38	409	129	97	86	189	–
CC1(C2CCCC2)Cc2c3c(c(Cl)c(Cl)c2C1=O)O[C@@H](C(=O)O)C3 (some centres undefined)	614	63	-0.04	437	279	223	127	340	–
NS(=O)(=O)c1cc2c(cc1Cl)NCNS2(=O)=O [HYDROCHLOROTHIAZIDE]	198	73	–	144	–	112	–	–	–
CCCC1Cc2c(c(C)c(C)c3oc(C(=O)O)cc23)C1=O (centres undefined)	–	–	0.01	0	32	16	15	28	–
